Tests used:
[1] = test system: Homo sapiens; assay: Toxicity in human patient infected with Influenza virus assessed as proteinuria at 600 mg, iv; assay type: organism-based; settings: in vivo
Method in brief: (§1)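 Subjects received a single intravenous peramivir dose (300 or 600 mg) or placebo, infused over a median of 0.63 h. Urinalysis covered protein, albumin and sediment, among other analytes. Urine was collected at baseline and on days 3 and 14 and tested by blinded technicians. Incidence in the safety population (n = 298 treated) was compared with placebo by Fisher's exact test.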

[2] = test system: Homo sapiens; assay: Toxicity in human patient infected with Influenza virus assessed as increase in lymphocyte at 300 mg, iv; assay type: organism-based; settings: in vivo
Method in brief: (§2)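 One IV dose of 300 or 600 mg or placebo was given to adults with influenza. Blood (hematology, biochemistry) and urine (including NAG, β2- and α1-microglobulin, protein) were sampled at baseline, day 3 and day 14 by blinded technicians. Adverse-event incidence versus placebo was compared by Fisher's exact test.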

[3] = test system: Homo sapiens; assay: Toxicity in human patient infected with Influenza virus assessed as prolongation of electrocardiogram QT interval at 300 mg, iv; assay type: organism-based; settings: in vivo
[4] = test system: Homo sapiens; assay: Toxicity in human patient infected with Influenza virus assessed as occurrence of diarrhea at 300 mg, iv; assay type: organism-based; settings: in vivo
Method in brief: (§3)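 In this randomized trial, subjects received a single intravenous infusion of peramivir (300 mg or 600 mg) or matching placebo; the median infusion lasted 0.63 h. Subjects were followed at visits on days 1, 2 (optional), 3, 5, 9 and 14. Adverse-event incidences across the 298 treated subjects were compared with placebo using Fisher's exact test.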

[5] = test system: Homo sapiens; assay: Toxicity in human patient infected with Influenza virus assessed as occurrence of nausea at 300 mg, iv; assay type: organism-based; settings: in vivo; method in brief: as §3
[6] = test system: Homo sapiens; assay: Toxicity in human patient infected with Influenza virus assessed as beta2 microglobulin in urine at 600 mg, iv; assay type: organism-based; settings: in vivo; method in brief: as §2
[7] = test system: Homo sapiens; assay: Toxicity in human patient infected with Influenza virus assessed as beta-N-Acetyl-D-glucosaminidase at 300 mg, iv; assay type: organism-based; settings: in vivo; method in brief: as §2
[8] = test system: Influenza A virus; assay: Antiviral activity against Influenza A virus H3N2 infected in human patient assessed as alleviation time of symptoms at 300 mg, iv (reference value: 81 hrs); assay type: functional
[9] = test system: Influenza A virus; assay: Antiviral activity against influenza A virus H3N2 infected in MDCK cells assessed as inhibition of neuraminidase activity by fluorimetric assay; assay type: functional, organism-based
Method in brief: (§4)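 Viruses were isolated from baseline patient swabs on MDCK cells. Neuraminidase inhibition was measured by a standard fluorometric assay. IC50 came from plotting percent inhibition of neuraminidase activity against inhibitor concentration, reported as mean ± SD of three independent experiments.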

[10] = test system: Homo sapiens; assay: Toxicity in human patient infected with Influenza virus assessed as increase in blood glucose level at 600 mg, iv; assay type: organism-based; settings: in vivo; method in brief: as §2
[11] = test system: Homo sapiens; assay: Toxicity in human patient infected with Influenza virus assessed as increase in aspartate aminotransferase at 300 mg, iv; assay type: organism-based; settings: in vivo; method in brief: as §2
[12] = test system: Homo sapiens; assay: Toxicity in human patient infected with Influenza virus assessed as white blood cells-positive urine at 600 mg, iv; assay type: organism-based; settings: in vivo; method in brief: as §1
[13] = test system: Homo sapiens; assay: Toxicity in human patient infected with Influenza virus assessed as beta2 microglobulin in urine at 300 mg, iv; assay type: organism-based; settings: in vivo; method in brief: as §2
[14] = test system: unidentified influenza virus; assay: Antiviral activity against Influenza virus infected in human patient assessed as decrease in virus-positive patients at 600 mg, iv on day 3; assay type: functional
Method in brief: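 Nasal and throat swabs were taken at baseline and on days 2, 3, 5 and 9, held in 2 ml transport medium, and titrated on MDCK cells in triplicate: 10-fold dilutions, 3 μg/ml trypsin, 1 h adsorption, washes, then 3 days at 37°C. CPE gave TCID50/ml by Spearman-Karber; positive meant ≥1.1 log10 TCID50/ml. Proportions were compared by Mantel-Haenszel test stratified for smoking and baseline score.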

[15] = test system: Homo sapiens; assay: Toxicity in human patient infected with Influenza virus assessed as increase in blood bilirubin at 300 mg, iv; assay type: organism-based; settings: in vivo; method in brief: as §2
[16] = test system: Homo sapiens; assay: Toxicity in human patient infected with Influenza virus assessed as nausea at 300 mg, iv; assay type: organism-based; settings: in vivo; method in brief: as §3
[17] = test system: Influenza A virus; assay: Antiviral activity against influenza A virus infected in MDCK cells assessed as inhibition of neuraminidase activity by fluorimetric assay; assay type: functional, organism-based; method in brief: as §4
[18] = test system: Homo sapiens; assay: Toxicity in human patient infected with Influenza virus assessed as increase in blood phosphate at 300 mg, iv; assay type: organism-based; settings: in vivo; method in brief: as §2
[19] = test system: Homo sapiens; assay: Toxicity in human patient infected with Influenza virus assessed as increase in blood phosphate at 600 mg, iv; assay type: organism-based; settings: in vivo; method in brief: as §2
[20] = test system: Homo sapiens; assay: Toxicity in human patient infected with Influenza virus assessed as lymphocyte morphology abnormal at 600 mg, iv; assay type: organism-based; settings: in vivo
Method in brief: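 Adults with seasonal influenza received one intravenous infusion of peramivir (300 or 600 mg) or matching placebo; the median infusion lasted 0.63 h. Blood for haematology, including the white-cell differential, was taken at baseline and on days 3 and 14. Tests were run by blinded technicians. Adverse-event incidence in the 298-subject safety population was compared with placebo by Fisher's exact test.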

[21] = test system: Homo sapiens; assay: Toxicity in human patient infected with Influenza virus assessed as increase in blood lactate dehydrogenase at 600 mg, iv; assay type: organism-based; settings: in vivo; method in brief: as §2
[22] = test system: Homo sapiens; assay: Toxicity in human patient infected with Influenza virus assessed as proteinuria at 300 mg, iv; assay type: organism-based; settings: in vivo; method in brief: as §1
[23] = test system: Plasma; assay: Plasma concentration in human at 600 mg, iv; assay type: ADME
Method in brief: (§5)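 Subjects received a single IV infusion of 300 or 600 mg (mean 5.0 or 10.0 mg/kg; median infusion 0.63 h). Plasma was sampled just before the infusion ended, and on days 2 and 3. Samples were deproteinized and run on C18 LC/MS-MS. Values are medians at end of infusion, 18–24 h and 36–48 h after infusion.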

[24] = test system: Plasma; assay: Plasma concentration in human at 300 mg, iv after 36 to 48 hrs; assay type: ADME, organism-based; settings: in vivo; method in brief: as §5
[25] = test system: Plasma; assay: Plasma concentration in human at 600 mg, iv after 18 to 24 hrs; assay type: ADME, organism-based; settings: in vivo; method in brief: as §5
[26] = test system: Homo sapiens; assay: Toxicity in human patient infected with Influenza virus assessed as increase in blood bilirubin at 600 mg, iv; assay type: organism-based; settings: in vivo; method in brief: as §2
[27] = test system: Homo sapiens; assay: Toxicity in human patient infected with Influenza virus assessed as occurrence of nausea at 600 mg, iv; assay type: organism-based; settings: in vivo; method in brief: as §3
[28] = test system: Influenza A virus; assay: Antiviral activity against influenza A virus H1N1 infected in MDCK cells assessed as inhibition of neuraminidase activity by fluorimetric assay; assay type: functional, organism-based; method in brief: as §4
[29] = test system: Homo sapiens; assay: Toxicity in human patient infected with Influenza virus assessed as decrease in white blood cell count at 600 mg, iv; assay type: organism-based; settings: in vivo; method in brief: as §2
[30] = test system: Plasma; assay: Plasma concentration in human at 300 mg, iv after 18 to 24 hrs; assay type: ADME, organism-based; settings: in vivo; method in brief: as §5
[31] = test system: Homo sapiens; assay: Toxicity in human patient infected with Influenza virus assessed as increase in blood glucose at 300 mg, iv; assay type: organism-based; settings: in vivo; method in brief: as §2
[32] = test system: Homo sapiens; assay: Toxicity in human patient infected with Influenza virus assessed as urine containing albumine at 600 mg, iv; assay type: organism-based; settings: in vivo; method in brief: as §1
[33] = test system: Influenza A virus; assay: Antiviral activity against Influenza A virus H3N2 infected in human patient assessed as alleviation time of symptoms at 600 mg, iv (reference value: 81 hrs); assay type: functional
[34] = test system: Homo sapiens; assay: Toxicity in human patient infected with Influenza virus assessed as occurrence of otitis at 600 mg, iv; assay type: organism-based; settings: in vivo; method in brief: as §3
[35] = test system: Plasma; assay: Plasma concentration in human at 300 mg, iv; assay type: ADME; method in brief: as §5

CCC(CC)[C@H](NC(C)=O)[C@@H]1[C@H](O)[C@@H](C(=O)O)C[C@H]1NC(=N)N [PERAMIVIR ANHYDROUS]
Activity [1]: Toxic
Activity [2]: Toxic
Activity [3]: 2%
Activity [4]: 14.1%
Activity [5]: 3%
Activity [6]: Toxic
Activity [7]: Toxic
Time [8]: 76.1 h
IC50 [9]: 3.51 nM
Activity [10]: Toxic
Activity [11]: Toxic
Activity [12]: Toxic
Activity [13]: Toxic
inhibition (INH) [14]: 25.8%
Activity [15]: Toxic
Activity [16]: Toxic
IC50 [17]: 1.72 nM
Activity [18]: Toxic
Activity [19]: Toxic
Activity [20]: Toxic
Activity [21]: Toxic
Activity [22]: Toxic
Cp [23]: 36300 ng/mL
Cp [24]: 5.01 ng/mL
Cp [25]: 32.8 ng/mL
Activity [26]: Toxic
Activity [27]: 6.1%
IC50 [28]: 9.43 nM
Activity [29]: Toxic
Cp [30]: 14.8 ng/mL
Activity [31]: Toxic
Activity [32]: Toxic
Time [33]: 50.5 h
Activity [34]: 1%
Cp [35]: 18100 ng/mL

Source: ChEMBL document CHEMBL1671747, “Efficacy and safety of intravenous peramivir for treatment of seasonal influenza virus infection” (Antimicrob Agents Chemother, 2010)
